Measurements from different studies.
Target: Mitogen-activated protein kinase 10 (MAPK10, Homo sapiens, UniProt P53779)

| SMILES | assay | setting | remaining binding |
| --- | --- | --- | --- |
| C[C@@H]1CN(c2ccc3ncc(-c4ccc5[nH]nc(C6CC6)c5c4)n3n2)C[C@H](C)O1 | binding, competition with immobilised ligand | 0.5 µM | 52% |
| COC(=O)Nc1nc2ccc(C(=O)c3ccccc3)cc2[nH]1 | cell-free assay, competition with immobilised ligand | 10 µM | 3% |
| O=C(O)[C@@H]1[C@@H](Cn2nnc3ccccc3c2=O)CC[C@H]1C(=O)c1ccc(OCCC2CCOCC2)cc1 | cell-free assay, competition with immobilised ligand | 1 µM | 100% |
| FC(F)(F)Oc1cccc(-c2cnc3ccc(-c4ccncc4)nn23)c1 | cell-free assay, competition with immobilised ligand | 5 µM | 65% |
| CCC(=N\O)/C(C)=C/c1ccc(F)cc1 | cell-free assay, competition with immobilised ligand | 1 µM | 100% |
| O=C(c1ccc(Nc2nccc(-c3cc4ccccc4s3)n2)cc1)N1CCC(N2CCCC2)CC1 | binding, competition with immobilised ligand | 1 µM | 12% |
| O=C(Nc1c[nH]nc1C(=O)NC1CCNCC1)c1cc(F)cc(F)c1 | binding, competition with immobilised ligand | 1 µM | 100% |
| CN(C)c1ncc(F)c(-c2cnn3ncccc23)n1 | binding | 1 µM | 73% |
| CC(C)(C)c1ccc(-c2nc(CBr)nn2-c2cccc(O)c2)cc1 | cell-free assay, competition with immobilised ligand | 10 µM | 65% |
| O=C(NCCCN1CCOCC1)c1ccc(Nc2ncc(Cl)c(-c3ccc(Cl)s3)n2)cc1 | binding, competition with immobilised ligand | 1 µM | 4.7% |
| Cc1ccc(-c2cnc([C@@]3(O)CC[C@H](C(=O)O)C(C)(C)C3)s2)cc1Nc1cccc(C(F)(F)F)n1 | binding, competition with immobilised ligand | 1 µM | 37.5% |
| C[C@H]1CCN(c2nccc(-c3cnn4ncccc34)n2)C1 | binding | 1 µM | 32% |
| O=C(N1CCS(=O)(=O)CC1)N1C[C@H](c2ccc(OC(F)(F)F)cc2)C[C@H](c2nc(C3CC3)no2)C1 | cell-free assay, competition with immobilised ligand | 1 µM | 79% |
| COc1cnc(Nc2cccc(S(N)(=O)=O)c2)nc1N1CCN(c2ccccc2)C(=O)C1 | binding, competition with immobilised ligand | 1 µM | 63% |
| N[C@@H]1CCN(c2nccc(-c3cnn4ncccc34)n2)C1 | binding | 1 µM | 52% |
| Cc1nc(N2CC[C@@H](O)C2)ncc1-c1cc(C(F)(F)F)cc2[nH]ncc12 | binding, competition with immobilised ligand | 1 µM | 72% |
| CN(C)c1nccc(-c2cnn3ncccc23)n1 | binding | 1 µM | 49% |
| CS(=O)(=O)NCC[C@H](NC(=O)c1cncc2c1cnn2-c1ccc(F)cc1)c1ccnc(S(C)(=O)=O)c1 | cell-free assay, competition with immobilised ligand | 1 µM | 100% |
| F[C@@H]1CCN(c2nccc(-c3cnn4ncccc34)n2)C1 | binding | 1 µM | 87% |
| CNC(=O)[C@@H]1CC[C@@H](n2c(-c3ccc4cnccc4c3)nc3ccc(C(=O)NCc4cccc(C(N)=O)c4)cc32)C1 | binding, competition with immobilised ligand | 1 µM | 84% |
| O=C(c1ccc(Nc2ncc(Cl)c(-c3cc4ccccc4s3)n2)cc1)N1CCC(N2CCCC2)CC1 | binding, competition with immobilised ligand | 1 µM | 5.8% |
| CN(C)c1nccc(-c2cnc3ncccn23)n1 | binding | 1 µM | 70% |
| Cc1noc([C@H]2C[C@@H](c3ccc(C(F)(F)F)cc3)CN(C(=O)N3CCS(=O)(=O)C3)C2)n1 | cell-free assay, competition with immobilised ligand | 1 µM | 88% |
| CCN1CCN(Cc2ccc(C(=O)Nc3ccc(C)c(Oc4ccc5c(c4)CC(=O)N5)c3)cc2C(F)(F)F)CC1 | binding, competition with immobilised ligand | 1 µM | 81% |
